Laboratory results from ChEMBL document CHEMBL4680104, “Structure-Based Optimization of Small-Molecule Inhibitors for the β-Catenin/B-Cell Lymphoma 9 Protein-Protein Interaction” (J Med Chem, 2018).

Biological target: T1, beta-catenin-B-cell lymphoma 9 protein complex (Homo sapiens, UniProt P35222)
T1 sequence (P35222 whole entry): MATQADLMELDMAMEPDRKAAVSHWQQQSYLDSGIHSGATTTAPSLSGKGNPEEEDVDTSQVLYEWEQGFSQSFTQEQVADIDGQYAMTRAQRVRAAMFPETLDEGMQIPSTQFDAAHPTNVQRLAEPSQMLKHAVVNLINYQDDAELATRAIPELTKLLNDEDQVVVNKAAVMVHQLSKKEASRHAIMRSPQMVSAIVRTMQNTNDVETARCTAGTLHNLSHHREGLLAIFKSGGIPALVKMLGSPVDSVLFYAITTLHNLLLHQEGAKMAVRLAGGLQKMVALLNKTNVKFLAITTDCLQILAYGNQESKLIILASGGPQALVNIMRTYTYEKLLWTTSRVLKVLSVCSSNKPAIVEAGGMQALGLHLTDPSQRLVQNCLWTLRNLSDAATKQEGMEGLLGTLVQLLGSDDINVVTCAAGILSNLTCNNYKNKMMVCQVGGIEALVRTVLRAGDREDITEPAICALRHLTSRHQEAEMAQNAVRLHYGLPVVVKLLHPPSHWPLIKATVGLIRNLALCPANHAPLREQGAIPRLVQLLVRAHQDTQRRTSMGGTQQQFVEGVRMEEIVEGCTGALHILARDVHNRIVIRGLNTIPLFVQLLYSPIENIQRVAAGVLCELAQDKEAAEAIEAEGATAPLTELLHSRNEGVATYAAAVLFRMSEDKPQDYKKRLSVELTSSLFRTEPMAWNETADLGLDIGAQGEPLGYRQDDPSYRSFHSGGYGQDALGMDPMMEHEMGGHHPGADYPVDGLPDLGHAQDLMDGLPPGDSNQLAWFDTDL
T1 sequence (O00512 whole entry): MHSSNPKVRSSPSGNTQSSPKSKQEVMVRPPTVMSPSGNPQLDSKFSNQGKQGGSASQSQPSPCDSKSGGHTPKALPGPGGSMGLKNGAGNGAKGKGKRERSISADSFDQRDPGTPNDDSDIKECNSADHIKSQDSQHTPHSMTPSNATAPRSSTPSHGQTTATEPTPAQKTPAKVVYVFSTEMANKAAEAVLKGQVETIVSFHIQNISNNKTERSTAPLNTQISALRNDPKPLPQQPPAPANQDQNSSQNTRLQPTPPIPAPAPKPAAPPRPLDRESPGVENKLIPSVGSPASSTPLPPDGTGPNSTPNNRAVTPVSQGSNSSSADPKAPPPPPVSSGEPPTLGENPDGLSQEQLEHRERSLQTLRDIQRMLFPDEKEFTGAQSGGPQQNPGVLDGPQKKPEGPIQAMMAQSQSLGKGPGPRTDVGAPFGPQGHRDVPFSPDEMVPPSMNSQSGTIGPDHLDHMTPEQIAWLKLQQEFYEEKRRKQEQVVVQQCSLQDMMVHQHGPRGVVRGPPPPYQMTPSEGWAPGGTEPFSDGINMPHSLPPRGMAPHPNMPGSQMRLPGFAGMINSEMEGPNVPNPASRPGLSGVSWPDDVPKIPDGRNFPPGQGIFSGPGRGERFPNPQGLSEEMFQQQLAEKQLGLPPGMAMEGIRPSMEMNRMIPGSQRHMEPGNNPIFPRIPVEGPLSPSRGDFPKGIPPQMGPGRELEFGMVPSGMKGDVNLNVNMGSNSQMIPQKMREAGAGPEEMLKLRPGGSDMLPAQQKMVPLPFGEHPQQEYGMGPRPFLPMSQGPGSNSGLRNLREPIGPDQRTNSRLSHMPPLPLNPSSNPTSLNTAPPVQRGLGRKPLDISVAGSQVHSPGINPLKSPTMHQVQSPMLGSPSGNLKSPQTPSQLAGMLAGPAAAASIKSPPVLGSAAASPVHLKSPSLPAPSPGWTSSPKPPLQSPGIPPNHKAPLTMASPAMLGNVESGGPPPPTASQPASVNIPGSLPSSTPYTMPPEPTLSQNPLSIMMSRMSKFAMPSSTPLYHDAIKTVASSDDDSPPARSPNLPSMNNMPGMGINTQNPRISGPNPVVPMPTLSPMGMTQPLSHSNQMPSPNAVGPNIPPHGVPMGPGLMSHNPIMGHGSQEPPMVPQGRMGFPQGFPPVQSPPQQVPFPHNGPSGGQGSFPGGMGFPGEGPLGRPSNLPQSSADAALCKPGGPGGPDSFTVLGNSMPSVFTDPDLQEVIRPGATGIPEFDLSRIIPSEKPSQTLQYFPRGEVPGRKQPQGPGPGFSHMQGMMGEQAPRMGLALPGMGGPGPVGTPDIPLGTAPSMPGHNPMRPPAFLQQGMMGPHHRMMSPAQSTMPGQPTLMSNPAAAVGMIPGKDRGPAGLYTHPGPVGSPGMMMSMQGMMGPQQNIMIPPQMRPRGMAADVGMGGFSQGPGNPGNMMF
Assay: Inhibition of protein interaction between beta-catenin (unknown origin)/BCL9 (unknown origin) by Alpha-screen competitive inhibition assay
Type: protein-complex assay
Summary of the method: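 Purified His6-tagged full-length β-catenin (40 nM) preincubated with biotinylated BCL9 (5 nM) for 30 min at 4 °C. Inhibitor dilutions then added, 1 h at 4 °C, followed by donor and acceptor beads (10 μg/mL final) for 1 h at 4 °C. IC50 obtained by nonlinear least-squares fit and converted to Ki by the Nikolovska-Coleska method. Triplicate, mean ± SD.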

Cl.Cl.O=C(Nc1ccc(O[C@H]2CCNC2)c(-c2ccc(F)cc2)c1)c1ccc(O[C@H]2CCNC2)c(-c2ccc(F)c(F)c2)c1
Ki: 2.1 µM
